Experimental data as given in publication PMC4113001 (Biochimica et biophysica acta, 2011).

Key:
CRBPI [1] = biological target: T1, CRBPI (Rattus norvegicus, UniProt P02696); assay: Fluorescence titration binding of retinoids to CRBPI; conditions: for affinity of CRBPI compared to CRBPII (fold stronger): ratio of Kd′ values CRBPII/CRBPI
T1 sequence (P02696 1-135): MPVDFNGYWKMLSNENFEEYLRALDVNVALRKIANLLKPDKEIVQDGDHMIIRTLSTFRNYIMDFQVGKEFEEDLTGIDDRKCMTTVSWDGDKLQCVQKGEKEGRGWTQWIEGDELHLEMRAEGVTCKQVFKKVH

CRBPII = biological target: T2, CRBPII (Rattus norvegicus, UniProt P06768); assay type: binding; conditions: excitation spectra pre- and post-column
T2 sequence (P06768 1-134): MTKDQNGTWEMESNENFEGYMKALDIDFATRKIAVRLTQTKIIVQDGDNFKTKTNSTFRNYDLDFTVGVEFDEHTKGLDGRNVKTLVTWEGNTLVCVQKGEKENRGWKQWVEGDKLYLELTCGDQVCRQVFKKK
Method in brief: (§1)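 Sephadex G-50 (fine) was equilibrated for several days in 20 mM KH2PO4, 100 mM KCl, pH 7.4. Small syringe columns were poured, a separate one for each protein–ligand pair. E. coli-expressed, FPLC-purified protein carried bound retinol. Excitation spectra of the complex were recorded before and after passage, with roughly equivalent free retinol in buffer as reference. Blanks were subtracted.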

CRBPI [2] = biological target: T1, CRBPI; assay type: binding; conditions: excitation spectra pre- and post-column
Method in brief: as §1

CRBPI and II = conditions: 19F NMR estimate; cited from earlier work

Compound	CRBPI affinity for 9-cis-retinol relative to all-trans- and 13-cis-retinol (fold lower) (CRBPI [1]; ratio of Kd′ values)	affinity of CRBPI compared to CRBPII (fold stronger) (CRBPI [1])	elution of complex with CRBPII through Sephadex G-50 (CRBPII)	elution of complex with CRBPI through Sephadex G-50 (CRBPI [2])	Kd′ value of CRBPI relative to CRBPII (fold less) (CRBPI and II)
CC1=C(/C=C/C(C)=C\C=C\C(C)=C\CO)C(C)(C)CCC1 [9-cis-retinol]	~ 3 fold	~ 6 fold	eluted bound	eluted bound	
CC1=C(/C=C/C(C)=C/C=C/C(C)=C/CO)C(C)(C)CCC1 [all-trans-retinol]		~ 3 fold	bound	bound	10–100 fold
